{
  "source": "ChEMBL document CHEMBL4732262",
  "about": "“Identification of two novel thiophene analogues as inducers of autophagy mediated cell death in breast cancer cells” (Bioorg Med Chem, 2021)",
  "key": {"MCF7 [1]": {"test_system": "MCF7", "assay": "Induction of autophagy in human MCF7 cells assessed as LC3-2 to LC3-1 protein ratio at 1.25 uM after 24 hrs by Western blot analysis (reference value: 0.22 to 0.8)", "assay_type": "functional"}, "MCF7 [2]": {"test_system": "MCF7", "assay": "Induction of autophagy in human MCF7 cells expressing GFP-LC3 assessed as distinct puncta pattern at 2.5 uM after 24 hrs by live-cell confocal microscopic analysis", "assay_type": "functional, cell-based", "how_it_was_run": "(§1)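 MCF7 cells (~1 × 10^6) at 70% confluency on glass-bottom dishes were transiently transfected with GFP-LC3 (Lipofectamine 3000). 24 h later they received 2.5 µM compound or DMSO for another 24 h. Nuclei were stained with Hoechst 33342 and lysosomes with LysoTracker Red DND-99, then imaged by live-cell confocal microscopy. LC3 puncta were counted in at least 10 cells from 3 fields. Two independent experiments.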"}, "MCF7 [3]": {"test_system": "MCF7", "assay": "Induction of apoptosis in human MCF7 cells assessed as increase in cell death at 2.5 uM after 24 hrs by EtBr/AO staining based fluorescence microscopic method relative to tanshinone-2A", "assay_type": "functional", "how_it_was_run": "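MCF7 cells (~5 × 10^4 per well, on coverslips) were left untreated (DMSO control) or treated at 2.5 µM for 24 h. Cells were PBS-washed, stained with 1:1 EtBr/AO (0.4 mg/ml each), washed and mounted, then viewed by fluorescence microscopy (480 nm excitation, 515-530 nm barrier filter). 200 cells per sample were scored apoptotic, necrotic or viable; percentages were taken relative to live cells.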"}, "MCF7 [4]": {"test_system": "MCF7", "assay": "Induction of autophagy in human MCF7 cells assessed as increase in GABARAPL1 mRNA expression at 2.5 uM after 24 hrs by RT-PCR analysis", "assay_type": "functional, cell-based", "how_it_was_run": "(§2)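 MCF7 cells given 2.5 µM or DMSO for 24 h. Total RNA extracted with TRIzol and reverse-transcribed, then SYBR Green qPCR across 34 autophagy-regulatory genes (95 °C 10 min; 40 cycles of 95 °C 15 s and 60 °C 1 min). Relative expression by 2^-ΔΔCt against housekeeping genes and DMSO control, shown as log2. Two independent experiments.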"}, "MDA-MB-231": {"test_system": "MDA-MB-231", "assay": "Induction of apoptosis in human MDA-MB-231 cells assessed as late apoptotic cells at 2.5 uM after 24 hrs by annexin V-FITC/Propidium iodide staining based flow cytometric analysis (reference value: 0.08%)", "assay_type": "functional"}, "MCF7 [5]": {"test_system": "MCF7", "assay": "Induction of apoptosis in human MCF7 cells assessed as change in Bax protein expression at 2.5 uM after 24 hrs by Western blot analysis", "assay_type": "functional, cell-based", "how_it_was_run": "(§3)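 MCF7 or MDA-MB-231 cells given 2.5 µM or DMSO for 24 h, then lysed in RIPA buffer. Immunoblots probed overnight at 4 °C, followed by infrared-labelled secondary antibody for 1 h at 37 °C. Bands imaged and quantified densitometrically, with GAPDH as loading control. Representative of two independent experiments.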"}, "MCF7 [6]": {"test_system": "MCF7", "assay": "Induction of autophagy in human MCF7 cells assessed as increase in LC3-2 conversion level at 2.5 uM after 24 hrs in presence of chloroquine by Western blot analysis", "assay_type": "functional, cell-based", "how_it_was_run": "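MCF7 cells given 2.5 µM alone or combined with 50 µM chloroquine for 24 h. Western blot for cleaved PARP, p62 and LC3, with GAPDH as loading control. LC3-II/I ratio by densitometry. At least two independent experiments.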"}, "MCF7 [7]": {"test_system": "MCF7", "assay": "Induction of apoptosis in human MCF7 cells assessed as increase in cleaved PARP level at 2.5 uM after r24 hrs by Western blot analysis", "assay_type": "functional, cell-based", "conditions": "time 24.0 hrs", "how_it_was_run": "as §3"}, "MCF7 [8]": {"test_system": "MCF7", "assay": "Induction of apoptosis in human MCF7 cells assessed as change in Bcl-2 protein expression at 2.5 uM after 24 hrs by Western blot analysis", "assay_type": "functional, cell-based", "how_it_was_run": "as §3"}, "MCF7 [9]": {"test_system": "MCF7", "assay": "Induction of apoptosis in human MCF7 cells at 2.5 uM after 24 hrs by annexin V-FITC/Propidium iodide staining based flow cytometric analysis relative to tanshinone-2A", "assay_type": "functional"}, "MCF7 [10]": {"test_system": "MCF7", "assay": "Induction of autophagy in human MCF7 cells assessed as increase in PIK3CG mRNA expression at 2.5 uM after 24 hrs by RT-PCR analysis", "assay_type": "functional, cell-based", "how_it_was_run": "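Total RNA was taken with TRIzol from MCF7 cells treated 24 h with 2.5 µM compound or DMSO, then reverse transcribed. SYBR Green qPCR ran 40 cycles of 95 °C 15 s / 60 °C 1 min. Relative expression was calculated by 2^-ΔΔCt against DMSO-treated cells, normalized to housekeeping genes (GAPDH, B2M and others). Samples run in duplicate, two independent experiments, values averaged.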"}, "MCF7 [11]": {"test_system": "MCF7", "assay": "Induction of autophagy in human MCF7 cells assessed as increase in ATG16L1 mRNA expression at 2.5 uM after 24 hrs by RT-PCR analysis", "assay_type": "functional, cell-based", "how_it_was_run": "as §2"}, "MCF7 [12]": {"test_system": "MCF7", "assay": "Induction of autophagy in human MCF7 cells expressing GFP tagged LC3-2 assessed as increase in […] puncta formation at 2.5 uM after 24 hrs by confocal microscopic analysis", "assay_type": "functional, cell-based", "how_it_was_run": "as §1"}, "MCF7 [13]": {"test_system": "MCF7", "assay": "Induction of autophagy in human MCF7 cells assessed as increase in CHOP mRNA expression at 2.5 uM after 24 hrs by RT-PCR analysis", "assay_type": "functional, cell-based"}, "MCF7 [14]": {"test_system": "MCF7", "assay": "Induction of autophagy in human MCF7 cells assessed as increase in GADD34 mRNA expression at 2.5 uM after 24 hrs by RT-PCR analysis", "assay_type": "functional, cell-based"}, "MCF7 [15]": {"test_system": "MCF7", "assay": "Induction of autophagy in human MCF7 cells assessed as increase in ATG16L2 mRNA expression at 2.5 uM after 24 hrs by RT-PCR analysis", "assay_type": "functional, cell-based", "how_it_was_run": "as §2"}, "MCF7 [16]": {"test_system": "MCF7", "assay": "Induction of autophagy in human MCF7 cells assessed as increase in GABARAPL2 mRNA expression at 2.5 uM after 24 hrs by RT-PCR analysis", "assay_type": "functional, cell-based", "how_it_was_run": "as §2"}, "MCF7 [17]": {"test_system": "MCF7", "assay": "Induction of apoptosis in human MCF7 cells assessed as necrotic cells at 2.5 uM after 24 hrs by annexin V-FITC/Propidium iodide staining based flow cytometric analysis (reference value: 1.22%)", "assay_type": "functional"}, "MCF7 [18]": {"test_system": "MCF7", "assay": "Induction of autophagy in human MCF7 cells expressing mCherry-tagged p62 assessed as reduction in p62 expression at 2.5 uM after 24 hrs by live-cell confocal microscopic analysis", "assay_type": "functional, cell-based", "how_it_was_run": "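MCF7 cells were co-transfected with GFP-LC3 and mCherry-p62 constructs. 24 h later they were exposed to 2.5 µM compound, 50 µM chloroquine or DMSO for a further 24 h. Nuclei were stained with Hoechst 33342 and cells imaged by live-cell confocal microscopy. Two independent experiments.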"}, "MCF7 [19]": {"test_system": "MCF7", "assay": "Induction of autophagy in human MCF7 cells assessed as increase in IRE1 mRNA expression at 2.5 uM after 24 hrs by PCR microarray analysis", "assay_type": "functional, cell-based", "how_it_was_run": "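MCF7 cells given 2.5 µM or DMSO for 24 h. cDNA run on an Unfolded Protein Response RT2 Profiler PCR array. Changes computed by 2^-ΔΔCt (log2) against control, normalised to the mean of ACTB, B2M, GAPDH, HPRT1 and RPLPO.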"}, "MCF7 [20]": {"test_system": "MCF7", "assay": "Induction of autophagy in human MCF7 cells assessed as increase in p62 degradation at 2.5 uM after 24 hrs by Western blot analysis", "assay_type": "functional, cell-based", "how_it_was_run": "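MCF7 cells (~5 × 10^6) left untreated (DMSO control) or exposed to 2.5 µM compound for 24 h. Lysed in RIPA buffer, probed overnight at 4 °C, then given infrared-tagged secondary antibodies for 1 h at 37 °C and imaged by infrared scanning. LC3-II/I ratio and p62 taken by densitometry with GAPDH as loading control. Two independent experiments.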"}},
  "note": "Active and inactive are the calls of the source. The calls are words filed in the database; no cut-off is given here.",
  "data": [
    {"smiles": "O=C1C(=O)c2ccsc2-c2ccccc21", "values": [
      {"measurement": "Ratio", "setting": "MCF7 [1]", "value": 10.2},
      {"measurement": "Activity", "setting": "MCF7 [2]", "value": "Active"},
      {"measurement": "fold change (FC)", "setting": "MCF7 [3]", "value": 2},
      {"measurement": "Activity", "setting": "MCF7 [4]", "value": "Active"},
      {"measurement": "Activity", "setting": "MDA-MB-231", "value": 10.9, "unit": "%"},
      {"measurement": "Activity", "setting": "MCF7 [5]", "value": "inactive"},
      {"measurement": "Activity", "setting": "MCF7 [6]", "value": "inactive"},
      {"measurement": "Activity", "setting": "MCF7 [7]", "value": "Active"},
      {"measurement": "Activity", "setting": "MCF7 [8]", "value": "inactive"},
      {"measurement": "fold change (FC)", "setting": "MCF7 [9]", "value": ">=2"},
      {"measurement": "Activity", "setting": "MCF7 [10]", "value": "Active"},
      {"measurement": "Activity", "setting": "MCF7 [11]", "value": "Active"},
      {"measurement": "Activity", "setting": "MCF7 [12]", "value": "Active"},
      {"measurement": "Activity", "setting": "MCF7 [13]", "value": "Active"},
      {"measurement": "Activity", "setting": "MCF7 [14]", "value": "Active"},
      {"measurement": "Activity", "setting": "MCF7 [15]", "value": "Active"},
      {"measurement": "Activity", "setting": "MCF7 [16]", "value": "Active"},
      {"measurement": "Activity", "setting": "MCF7 [17]", "value": 37.7, "unit": "%"},
      {"measurement": "Activity", "setting": "MCF7 [18]", "value": "Active"},
      {"measurement": "Activity", "setting": "MCF7 [19]", "value": "Active"},
      {"measurement": "Activity", "setting": "MCF7 [20]", "value": "Active"}
    ]},
    {"smiles": "O=C1C(=O)c2sccc2-c2ccccc21", "values": [
      {"measurement": "Ratio", "setting": "MCF7 [1]", "value": 0.53},
      {"measurement": "Activity", "setting": "MCF7 [2]", "value": "Active"},
      {"measurement": "fold change (FC)", "setting": "MCF7 [3]", "value": 2},
      {"measurement": "Activity", "setting": "MCF7 [4]", "value": "Active"},
      {"measurement": "Activity", "setting": "MDA-MB-231", "value": 14.9, "unit": "%"},
      {"measurement": "Activity", "setting": "MCF7 [5]", "value": "inactive"},
      {"measurement": "Activity", "setting": "MCF7 [6]", "value": "inactive"},
      {"measurement": "Activity", "setting": "MCF7 [7]", "value": "Active"},
      {"measurement": "Activity", "setting": "MCF7 [8]", "value": "inactive"},
      {"measurement": "fold change (FC)", "setting": "MCF7 [9]", "value": ">=2"},
      {"measurement": "Activity", "setting": "MCF7 [10]", "value": "Active"},
      {"measurement": "Activity", "setting": "MCF7 [11]", "value": "Active"},
      {"measurement": "Activity", "setting": "MCF7 [12]", "value": "Active"},
      {"measurement": "Activity", "setting": "MCF7 [13]", "value": "Active"},
      {"measurement": "Activity", "setting": "MCF7 [14]", "value": "Active"},
      {"measurement": "Activity", "setting": "MCF7 [15]", "value": "Active"},
      {"measurement": "Activity", "setting": "MCF7 [16]", "value": "Active"},
      {"measurement": "Activity", "setting": "MCF7 [17]", "value": 22.2, "unit": "%"},
      {"measurement": "Activity", "setting": "MCF7 [18]", "value": "Active"},
      {"measurement": "Activity", "setting": "MCF7 [19]", "value": "Active"},
      {"measurement": "Activity", "setting": "MCF7 [20]", "value": "Active"}
    ]}
  ]
}
